Most compounds without a hit are left out; they make up all but 2% or so of the library.
TCR CD3 inh: blocks the human TCR-CD3 interaction. TAMRA-labeled TCR probe fluorescence, biochemical. inhibition, % at 9.4 µM. actives 0.37% (n = 360,000);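 note: recombinant mutant TCR 2C K166C tagged with TAMRA read by polarization; 0% = receptor in buffer alone and 100% = receptor with positive control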
SIAE inh: human SIAE inhibition, primary screen; Q9HAT2; SIAE FP-Rh probe binding, fluorescence polarization; inhibition, % at 9.66 µM; actives 0.69% (n = 370,000); AID 1053197;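 active = inhibition above a cutoff: mean of compounds within the control limits plus 3 SD of those, cut at about 17% in these data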;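 note: 0% = plate median of compound wells and 100% = probe without SIAE protein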
TDP2 inh: TDP2 (human) inhibition, absorbance primary screen. O95551. recombinant TDP2, T5PNP hydrolysis, p-nitrophenol absorbance 415 nm. inhibition, % at 12.8 µM. actives 0.34% (n = 370,000);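 active = inhibition above the mean of all tested compounds plus 3 SD, set per campaign, cut at about 25% in these data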;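 note: 0% = DMSO with enzyme and 100% = buffer with substrate but no TDP2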
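System: recombinant human TDP2 / Amount: 120 nM TDP2 per well / Also added: 5 mM T5PNP chromogenic substrate / Doses: 12.8 µM single point, 1% DMSO / Incubation: 2 h at 37 °C / Detection: p-Nitrophenol epi absorbance / Evaluation: % inhibition relative to enzyme-containing and enzyme-free wells / Repeats: singlicate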
HTRA1 inh: blocks human HTRA1 serine peptidase | AID 504803 | inhibition, % at 5.96 µM | recombinant HTRA1, FP-rhodamine activity-based probe, fluorescence polarization | actives 0.5% (n = 340,000); in the data active = inhibition above about 36%;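 note: 0% = enzyme with DMSO and 100% = wells lacking enzyme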
PAD4 inh: PAD4 (human) enzyme inhibition; actives 0.41% (n = 330,000); recombinant PAD4, RCA probe fluorescence polarization; inhibition, % at 6.36 µM;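 active = percent inhibition above a cutoff equal to the mean of all tested compounds plus 3 SD, cut at about 15% in these data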;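 note: 0% = PAD4 with RCA probe and DMSO and 100% = probe without PAD4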
Target sequence (Q9UM07 whole entry, looked up): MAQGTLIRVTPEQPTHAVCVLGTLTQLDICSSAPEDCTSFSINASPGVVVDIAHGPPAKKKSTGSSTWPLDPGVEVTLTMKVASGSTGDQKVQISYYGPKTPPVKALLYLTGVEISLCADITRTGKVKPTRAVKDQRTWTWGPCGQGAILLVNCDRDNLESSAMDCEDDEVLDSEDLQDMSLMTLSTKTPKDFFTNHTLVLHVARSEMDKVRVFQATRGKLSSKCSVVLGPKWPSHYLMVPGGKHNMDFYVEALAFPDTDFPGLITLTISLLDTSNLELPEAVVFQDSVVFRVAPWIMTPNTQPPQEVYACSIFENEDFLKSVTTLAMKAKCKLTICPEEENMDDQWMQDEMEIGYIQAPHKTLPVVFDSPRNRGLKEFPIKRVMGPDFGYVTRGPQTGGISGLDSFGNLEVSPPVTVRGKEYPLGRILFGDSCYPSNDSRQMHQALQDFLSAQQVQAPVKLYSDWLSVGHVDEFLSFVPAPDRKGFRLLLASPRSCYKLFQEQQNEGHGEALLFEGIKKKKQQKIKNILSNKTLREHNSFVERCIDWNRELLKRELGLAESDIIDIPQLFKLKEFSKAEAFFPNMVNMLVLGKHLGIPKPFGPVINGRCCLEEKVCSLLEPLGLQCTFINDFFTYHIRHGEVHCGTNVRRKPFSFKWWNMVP
mABHD4 FP: inhibits mouse alpha/beta hydrolase domain 4. Q8VD66. purified mABHD4, FP-Rh probe fluorescence polarization. inhibition, % at 8.92 µM. actives 0.54% (n = 370,000). AID 720543;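 active = inhibition exceeding the mean over every tested compound plus 3 SD, cut at about 30% in these data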;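 note: 0% = plate median of compound wells and 100% = S159A mutant with DMSO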
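Assay system: wild-type mouse ABHD4 protein; compound: single nominal dose of 8.92 µM, 0.89% DMSO final; schedule: 45 min + 60 min at 25 °C; measured by: FP readout, ex 525 nm / em 598 nm; evaluation: % inhibition of FP-Rh probe binding versus controls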
HTRA1 inh conf: HTRA1 (human) inhibition, confirmation; inhibition, % at 5.96 µM; actives 66% (n = 1,600); recombinant HTRA1, FP-rhodamine activity-based probe, fluorescence polarization; shares compounds with HTRA1 inh;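 active = mean inhibition over three repeats above a set limit taken from the earlier primary screen, cut at about 37% in these data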;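 note: 0% = HTRA1 with DMSO and 100% = wells lacking HTRA1; inhibitors block probe binding so polarization drops and inhibition rises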
BSA probe FL: counter-screen for TCR-CD3 interaction inhibitors: BSA probe; shares compounds with TCR CD3 inh; TAMRA-labeled BSA probe fluorescence counterscreen; inhibition, % at 9.4 µM; actives 10% (n = 1,200); in the data active = inhibition above about 23%;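 note: 0% = buffer low control and 100% = reference high control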
TCR-CD3 conf: confirmation of human TCR-CD3 interaction inhibitors; shares compounds with TCR CD3 inh; TAMRA-labeled TCR probe fluorescence binding assay; inhibition, % at 9.4 µM; actives 48% (n = 1,200); AID 652036
mABHD4 conf: confirmation of mouse ABHD4 inhibitors; shares compounds with mABHD4 FP; purified mABHD4, FP-Rh probe fluorescence polarization; inhibition, % at 8.92 µM; actives 55% (n = 1,800);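 active = mean inhibition across replicates above the hit cutoff set in the primary screen, cut at about 30% in these data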;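 note: 0% = wild-type ABHD4 with DMSO and 100% = catalytically dead S159A mutant with DMSO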
SIAE confirm: human SIAE inhibition, confirmation; actives 13% (n = 2,300); shares compounds with SIAE inh; SIAE FP-Rh activity-based probe, fluorescence polarization; AID 1117263; inhibition, % at 9.66 µM;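 active = mean inhibition of the replicates above the hit cutoff set in the primary screen, cut at about 17% in these data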;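 note: 0% = SIAE with DMSO and probe and 100% = probe without SIAE; inhibitors lower polarization as more probe stays unbound to SIAE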
Numbers without * were called inactive; nt = no result shown. Cut-off read from the data, not from the text of the source, unless noted: active = inhibition above about 19%; inactive = the rest.

SMILES | TCR CD3 inh | SIAE inh | TDP2 inh | HTRA1 inh | PAD4 inh | mABHD4 FP | HTRA1 inh conf | BSA probe FL | TCR-CD3 conf | SIAE confirm | others
Oc1ccc(O)c(C=NNC(=S)NC2CC3CC2C2C=CCC32)c1 (centres undefined) | 1.1 | 34.0* | 2.7 | 46.8* | nt | 29.7* | 72.8* | nt | nt | 39.2* | mABHD4 conf=34.7*
O=[N+]([O-])c1ccc(N/N=C/c2ccc[nH]2)cc1 | -17.2 | 18.2* | -1.8 | 44.5* | -6.2 | -12.6 | 57.5* | nt | nt | -4.1
CN(/N=C\c1ccc(O)c(O)c1)c1nc(-c2ccccc2)cc(-c2ccccc2)n1 | 1.9 | 35.0* | -0.8 | 38.6* | 3.4 | 34.0* | 66.4* | nt | nt | -22.3 | mABHD4 conf=123.3*
CCOc1c(Cl)cc(CNc2ccc(N3CCCC3)cc2)cc1OC | 6.6 | 20.8* | 0.0 | 50.4* | nt | 24.5 | 16.3 | nt | nt | 10.6
NS(=O)(=O)c1ccc(N/N=C/c2ccc(O)cc2O)c([N+](=O)[O-])c1 | -1.0 | 6.0 | -19.9 | 16.4 | 0.5 | 18.2 | nt | nt | nt | nt
CN1OC[C@@H]2CN3C(=O)N(c4cccc5ccccc45)c4ccccc4[C@@H]3C[C@@H]21 | 3.5 | 5.4 | -1.0 | nt | nt | -1.5 | nt | nt | nt | nt
Cc1cc(NC(=O)c2ccc(NS(=O)(=O)c3ccc(F)cc3)cc2)no1 | nt | -0.6 | 10.2 | nt | nt | 4.8 | nt | nt | nt | nt
NS(=O)(=O)c1ccc(-c2ccc(/C=N/Nc3ccc(C(=O)O)cc3)o2)cc1 | -8.1 | -4.1 | -1.3 | -2.6 | -6.4 | 17.8 | nt | nt | nt | nt
O=C(N/N=C/c1c(O)ccc2ccccc12)c1cccc(C(F)(F)F)c1 | 10.7 | 25.1* | -3.0 | 56.7* | 0.1 | 20.6 | 58.3* | nt | nt | 6.5
Cc1nonc1CN(C)C(=O)CC1C(=O)NCCN1Cc1ccccc1C(F)(F)F (centres undefined) | 6.5 | 2.3 | 10.9 | 4.0 | -2.0 | -0.9 | nt | nt | nt | nt
CCOc1cccc(CNc2ccc(O)cc2)c1OCc1ccccc1Cl | 23.8* | 30.2* | 13.4 | 52.3* | 0.9 | 55.0* | 14.8 | -7.8 | -1.4 | 10.2 | mABHD4 conf=31.3*
CCOC(=O)C(=Cc1ccc2c(c1)OCO2)c1ccccc1 | -10.5 | -3.7 | -4.0 | -0.1 | nt | -1.9 | nt | nt | nt | nt
COc1ccc(NS(=O)(=O)c2ccc3c(c2)[C@H]2C=CC[C@H]2[C@@H](c2ccc(C(=O)O)cc2)N3)cc1 | 3.5 | 28.9* | 1.7 | 56.5* | -11.8 | 44.1* | 52.8* | nt | nt | 20.1* | mABHD4 conf=61.0*
CCC(C)(C)NC(=O)c1ccc2c(c1)N(CC(=O)NC1CCCC1)C(=O)C(C)(C)O2 | 11.4 | -3.0 | -4.7 | -6.1 | 0.5 | 1.9 | nt | nt | nt | nt
COC(=O)c1sc2nc(-c3ccco3)ccc2c1N | 5.7 | 10.0 | 3.4 | 7.8 | 9.3 | 20.9 | nt | nt | nt | nt
O=C(Nc1ccccc1Cl)c1cc(C2CCCN(C(=O)c3cccc(O)c3)C2)on1 (centres undefined) | -0.3 | -0.7 | 3.6 | nt | nt | -9.0 | nt | nt | nt | nt
CN(C)c1ccc(C(CNC(=O)c2ccccc2F)c2c[nH]c3ccccc23)cc1 (centres undefined) | -3.4 | 0.3 | -4.7 | -4.5 | 0.0 | 1.8 | nt | nt | nt | nt
Oc1ccc(NCc2cccc(OCc3ccc(F)cc3)c2)cc1 | 24.8* | 39.7* | 14.4 | 57.8* | -1.9 | 48.7* | 6.0 | 5.0 | 4.4 | 8.0 | mABHD4 conf=15.1
O=[N+]([O-])c1ccccc1N/N=C/c1c[nH]c2ccccc12 | 3.8 | 18.3* | -2.0 | 78.4* | 4.8 | 48.9* | 75.8* | nt | nt | 20.5* | mABHD4 conf=88.7*
N#C/C(=C/c1ccc(O)c(O)c1)c1nc2ccccc2[nH]1 | 35.5* | 29.1* | -6.0 | 65.4* | -10.5 | 58.2* | 94.4* | -12.0 | 48.0* | 50.5* | mABHD4 conf=65.0*
